Key:
HeLa [1] = assay: Induction of p21 promoter gene in human HeLa cells assessed as percent induction activity at 3 uM relative to SNDX-275; assay type: functional
A204 [2] = assay: Induction of klf2 promoter gene in human A204 cells assessed as percent induction activity at 3 uM relative to SNDX-275; assay type: functional
HeLa [3] = assay: Selectivity ratio for induction of p21 promoter gene in human HeLa cells to induction of klf2 promoter gene in human A204 cells at 3 uM; assay type: functional
HeLa [4] = assay: Induction of p21 promoter gene in human HeLa cells assessed as percent induction activity at 10 uM relative to SNDX-275; assay type: functional
A204 [5] = assay: Induction of klf2 promoter gene in human A204 cells assessed as percent induction activity at 10 uM relative to SNDX-275; assay type: functional
HeLa [6] = assay: Selectivity ratio for induction of p21 promoter gene in human HeLa cells to induction of klf2 promoter gene in human A204 cells at 10 uM; assay type: functional
HeLa [7] = assay: Antiproliferative activity against human HeLa cells assessed as growth at 3 uM after 24 hrs; assay type: functional; settings: read-out: Activity
Outline: (§1)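 HeLa and A204 cells exposed to test agents at 3 or 10 µM for 24 h. Growth is expressed as percent of vehicle-treated control cells.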

HeLa [8] = assay: Antiproliferative activity against human HeLa cells assessed as growth at 10 uM after 24 hrs; assay type: functional; settings: read-out: Activity; outline: as §1
A204 [9] = assay: Antiproliferative activity against human A204 cells assessed as growth at 3 uM after 24 hrs; assay type: functional; settings: A204, 24 h, read-out: Activity; outline: as §1
A204 [10] = assay: Antiproliferative activity against human A204 cells assessed as growth at 10 uM after 24 hrs; assay type: functional; settings: A204, 24 h, read-out: Activity; outline: as §1
Histone deacetylase 1 = Histone deacetylase 1 (Homo sapiens, UniProt Q13547); assay: Inhibition of HDAC1
Histone deacetylase 2 = Histone deacetylase 2 (Homo sapiens, UniProt Q92769); assay: Inhibition of HDAC2
Histone deacetylase 3 = Histone deacetylase 3 (Homo sapiens, UniProt O15379)
HeLa [11] = assay: Antiproliferative activity against human HeLa cells after 72 hrs by tetrazolium dye assay; assay type: functional
Outline: (§2)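 Tetrazolium dye proliferation assay over 72 h, with half-log serial dilutions from 30 µM down to 100 nM. GI50 was derived from the dose-response.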

U2OS = assay: Antiproliferative activity against human U2OS cells after 72 hrs by tetrazolium dye assay; assay type: functional; outline: as §2
HepG2 = assay: Antiproliferative activity against human HepG2 cells after 72 hrs by tetrazolium dye assay; assay type: functional; settings: HepG2, 72 h; outline: as §2
MCF7 = assay: Antiproliferative activity against human MCF7 cells after 72 hrs by tetrazolium dye assay; assay type: functional; settings: MCF7, 72 h; outline: as §2
HL-60 = assay: Antiproliferative activity against human HL60 cells after 72 hrs by tetrazolium dye assay; assay type: functional; settings: HL-60, 72 h; outline: as §2
HCT-116 [12] = assay: Antiproliferative activity against human HCT116 cells after 72 hrs by tetrazolium dye assay; assay type: functional; settings: HCT-116, 72 h; outline: as §2
HCT-116 [13] = assay: Induction of acetylated H4 level in human HCT116 cells after 24 hrs; assay type: functional, cell-based
Outline: (§3)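 HCT-116 cells treated for 24 h across a range of concentrations. Acetylated histone H4 and endogenous p21, or cell-cycle distribution, were assessed.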

HCT-116 [14] = assay: Induction of endogenous p21 level in human HCT116 cells after 24 hrs; assay type: functional, cell-based; outline: as §3
HCT-116 [15] = assay: Cell cycle arrest in human HCT116 cells after 24 hrs; assay type: functional, cell-based; outline: as §3
HCT-116 [16] = assay: Induction of apoptosis in human HCT116 cells after 48 hrs by annexin V/FACS analysis; assay type: functional, cell-based
Outline: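 HCT-116 cells exposed for 48 h to several concentrations or vehicle. Apoptosis was scored as percent annexin V-positive cells by FACS.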

Histone deacetylase 1, sequence (Q13547 whole entry): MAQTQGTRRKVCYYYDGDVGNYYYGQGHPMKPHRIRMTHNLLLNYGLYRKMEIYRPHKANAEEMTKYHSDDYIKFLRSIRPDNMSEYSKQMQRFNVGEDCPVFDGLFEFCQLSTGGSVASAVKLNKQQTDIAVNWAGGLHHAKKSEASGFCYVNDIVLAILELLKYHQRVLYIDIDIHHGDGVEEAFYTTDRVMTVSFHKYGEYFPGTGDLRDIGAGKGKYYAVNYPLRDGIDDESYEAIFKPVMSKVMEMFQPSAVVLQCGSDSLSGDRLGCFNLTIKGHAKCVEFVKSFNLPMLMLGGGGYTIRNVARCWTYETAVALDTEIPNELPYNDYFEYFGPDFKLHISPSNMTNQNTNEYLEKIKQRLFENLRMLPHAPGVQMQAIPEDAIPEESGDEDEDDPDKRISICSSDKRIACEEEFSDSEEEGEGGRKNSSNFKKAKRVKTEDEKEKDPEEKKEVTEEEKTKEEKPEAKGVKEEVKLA
Histone deacetylase 3, sequence (O15379 whole entry): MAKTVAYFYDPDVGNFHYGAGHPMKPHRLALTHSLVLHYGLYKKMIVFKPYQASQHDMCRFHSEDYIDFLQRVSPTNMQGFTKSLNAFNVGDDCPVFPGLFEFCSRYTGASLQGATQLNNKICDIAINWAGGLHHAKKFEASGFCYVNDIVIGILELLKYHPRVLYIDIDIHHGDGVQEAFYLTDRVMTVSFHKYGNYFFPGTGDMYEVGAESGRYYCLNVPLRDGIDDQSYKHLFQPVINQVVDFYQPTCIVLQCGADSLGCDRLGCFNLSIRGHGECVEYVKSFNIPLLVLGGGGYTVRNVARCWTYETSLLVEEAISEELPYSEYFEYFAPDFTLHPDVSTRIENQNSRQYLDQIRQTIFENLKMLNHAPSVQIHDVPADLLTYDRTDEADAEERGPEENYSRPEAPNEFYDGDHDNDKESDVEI
Histone deacetylase 2, sequence (Q92769 whole entry): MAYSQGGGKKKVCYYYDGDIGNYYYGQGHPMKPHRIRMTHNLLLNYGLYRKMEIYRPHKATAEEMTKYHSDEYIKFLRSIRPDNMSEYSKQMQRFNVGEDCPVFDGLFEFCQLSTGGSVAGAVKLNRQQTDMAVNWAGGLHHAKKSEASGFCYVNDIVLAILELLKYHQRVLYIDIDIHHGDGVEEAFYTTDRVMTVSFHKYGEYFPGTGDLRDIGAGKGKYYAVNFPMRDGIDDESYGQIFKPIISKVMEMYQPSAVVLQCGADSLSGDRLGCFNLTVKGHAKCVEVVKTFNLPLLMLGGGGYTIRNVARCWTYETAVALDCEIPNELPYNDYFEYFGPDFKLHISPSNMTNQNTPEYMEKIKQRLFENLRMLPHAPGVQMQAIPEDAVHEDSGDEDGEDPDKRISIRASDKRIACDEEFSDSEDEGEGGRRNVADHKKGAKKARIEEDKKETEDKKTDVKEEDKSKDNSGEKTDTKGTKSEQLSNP

| Structure (SMILES) | Activity (HeLa [1]) [%] | Activity (A204 [2]) [%] | Activity (HeLa [3]) | Activity (HeLa [4]) [%] | Activity (A204 [5]) [%] | Activity (HeLa [6]) | also measured |
| --- | --- | --- | --- | --- | --- | --- | --- |
| Nc1ccccc1NC(=O)/C=C/c1ccc(C(NCCCN2CCOCC2)C(=O)Nc2ccc(OC(F)(F)F)cc2)cc1 (configuration not stated) | 83 | 38 | 2.2 | 144 | 58 | 2.5 |  |
| Nc1ccccc1NC(=O)/C=C/c1ccc(C(NCCN2CCCCC2)C(=O)Nc2ccc(-c3ccc(C(F)(F)F)cc3F)cc2)cc1 (configuration not stated) | 110 | 65 | 1.7 | 153 | 84 | 1.8 |  |
| CN(CCN1CCOCC1)C(C(=O)Nc1ccc(OC(F)(F)F)cc1)c1ccc(/C=C/C(=O)Nc2ccccc2N)cc1 (configuration not stated) | 61 | 39 | 1.6 | 109 | 71 | 1.5 |  |
| Nc1ccccc1NC(=O)/C=C/c1ccc(C(NCc2ccco2)C(=O)Nc2ccc(C(F)(F)F)cc2)cc1 (configuration not stated) | 19 | 30 | 0.6 | 36 | 21 | 1.7 |  |
| Nc1ccccc1NC(=O)/C=C/c1ccc(C(NCCN2CCCCC2)C(=O)Nc2ccc(C(F)(F)F)cc2)cc1 (configuration not stated) | 163 | 69 | 2.4 | 77 | 85 | 0.9 |  |
| CN(CCN1CCOCC1)C(C(=O)Nc1ccc(C(F)(F)F)cc1)c1ccc(/C=C/C(=O)Nc2ccccc2N)cc1 (configuration not stated) | 72 | 70 | 1 | 121 | 82 | 1.5 |  |
| CC(CNC(C(=O)Nc1ccc(-c2ccc(C3CC3)cc2)cc1)c1ccc(/C=C/C(=O)Nc2ccccc2N)cc1)N1CCOCC1 (configuration not stated) | 161 | 75 | 2.2 | 196 | 98 | 2 |  |
| Nc1ccccc1NC(=O)/C=C/c1ccc(C(NCCCN2CCOCC2)C(=O)Nc2ccc(C3CC3)cc2)cc1 (configuration not stated) | 117 | 70 | 1.7 | 178 | 95 | 1.9 |  |
| Nc1ccccc1NC(=O)/C=C/c1ccc(C(NCCCN2CCOCC2)C(=O)Nc2ccc(C(F)(F)F)cc2)cc1 (configuration not stated) | 139 | 73 | 1.9 | 130 | 79 | 1.7 |  |
| Nc1ccccc1NC(=O)/C=C/c1ccc(C(NCCC2(O)CCOCC2)C(=O)Nc2ccc(C(F)(F)F)cc2)cc1 (configuration not stated) | 55 | 64 | 0.9 | 96 | 68 | 1.4 |  |
| CN(C)C(C(=O)Nc1ccc(C(F)(F)F)cc1)c1ccc(/C=C/C(=O)Nc2ccccc2N)cc1 (configuration not stated) | 24 | 45 | 0.5 | 43 | 33 | 1.3 |  |
| CN(C)CCNC(C(=O)Nc1ccc(C(F)(F)F)cc1)c1ccc(/C=C/C(=O)Nc2ccccc2N)cc1 (configuration not stated) | 138 | 69 | 2 | 134 | 93 | 1.4 |  |
| Nc1ccccc1NC(=O)/C=C/c1ccc(C(N)C(=O)Nc2ccc(C(F)(F)F)cc2)cc1 (configuration not stated) | 31 | 32 | 1 | 73 | 40 | 1.8 |  |
| CC(CNC(C(=O)Nc1ccc(OC(F)(F)F)cc1)c1ccc(/C=C/C(=O)Nc2ccccc2N)cc1)N1CCOCC1 (configuration not stated) | 160 | 72 | 2.2 | 104 | 44 | 2.4 | growth at 3 µM (HeLa [7]): 107%; growth at 10 µM (HeLa [8]): 83%; growth at 3 µM (A204 [9]): 97%; growth at 10 µM (A204 [10]): 93% |
| CN(C)CCNC(C(=O)Nc1ccc(OC(F)(F)F)cc1)c1ccc(/C=C/C(=O)Nc2ccccc2N)cc1 (configuration not stated) | 152 | 85 | 1.8 | 182 | 74 | 2.5 |  |
| Nc1ccccc1NC(=O)/C=C/c1ccc(C(NCCN2CCSCC2)C(=O)Nc2ccc(C(F)(F)F)cc2)cc1 (configuration not stated) | 71 | 77 | 0.9 | 95 | 63 | 1.5 |  |
| Nc1ccccc1NC(=O)/C=C/c1ccc(C(C(=O)Nc2ccc(C3CC3)cc2)N2CCCC2)cc1 (configuration not stated) | 100 | 58 | 1.7 | 148 | 98 | 1.5 |  |
| Nc1ccccc1NC(=O)/C=C/c1ccc(C(NCCN2C[C@@H]3C[C@H]2CO3)C(=O)Nc2ccc(OC(F)(F)F)cc2)cc1 (some centres not stated) | 98 | 39 | 2.6 | 152 | 63 | 2.4 | growth at 3 µM (HeLa [7]): 103%; growth at 10 µM (HeLa [8]): 82%; growth at 3 µM (A204 [9]): 97%; growth at 10 µM (A204 [10]): 90% |
| Nc1ccccc1NC(=O)/C=C/c1ccc(C(NCCN2CCCCC2)C(=O)Nc2ccc(-c3ccc(C4CC4)cc3)cc2)cc1 (configuration not stated) | 143 | 65 | 2.2 | 187 | 90 | 2.1 | growth at 3 µM (HeLa [7]): 103%; growth at 10 µM (HeLa [8]): 81%; growth at 3 µM (A204 [9]): 93%; growth at 10 µM (A204 [10]): 89%; IC50 (Histone deacetylase 1): 50 nM; IC50 (Histone deacetylase 2): 240 nM; IC50 (Histone deacetylase 3): 360 nM |
| N#Cc1ccc(-c2ccc(NC(=O)C(NCCN3CCCCC3)c3ccc(/C=C/C(=O)Nc4ccccc4N)cc3)cc2)cc1 (configuration not stated) | 128 | 72 | 1.8 | 157 | 92 | 1.7 |  |
| CC(C)c1ccc(-c2ccc(NC(=O)C(NCCN3CCCCC3)c3ccc(/C=C/C(=O)Nc4ccccc4N)cc3)cc2)cc1 (configuration not stated) | 77 | 42 | 1.8 | 130 | 63 | 2.1 |  |
| Nc1ccccc1NC(=O)/C=C/c1ccc(C(NCCN2CCOCC2)C(=O)Nc2ccc(C(F)(F)F)cc2)cc1 (configuration not stated) | 86 | 64 | 1.4 | 116 | 38 | 3.1 | IC50 (Histone deacetylase 1): 60 nM; IC50 (Histone deacetylase 2): 290 nM; IC50 (Histone deacetylase 3): 460 nM; GI50 (HeLa [11]): 2200 nM; GI50 (U2OS): 1000 nM; GI50 (HepG2): 1700 nM; GI50 (MCF7): 1900 nM; GI50 (HL-60): 400 nM; GI50 (HCT-116 [12]): 1000 nM; Activity (HCT-116 [13]): Dose-dependent effect; Activity (HCT-116 [14]): Dose-dependent effect; Activity (HCT-116 [15]): Dose-dependent effect; Activity (HCT-116 [16]): Dose-dependent effect |
| COCCNC(C(=O)Nc1ccc(C(F)(F)F)cc1)c1ccc(/C=C/C(=O)Nc2ccccc2N)cc1 (configuration not stated) | 36 | 45 | 0.8 | 64 | 56 | 1.1 |  |
| Nc1ccccc1NC(=O)/C=C/c1ccc(C(NCCN2CCCCC2)C(=O)Nc2ccc(OC(F)(F)F)cc2)cc1 (configuration not stated) | 112 | 39 | 2.9 | 136 | 40 | 3.4 | growth at 3 µM (HeLa [7]): 105%; growth at 10 µM (HeLa [8]): 61%; growth at 3 µM (A204 [9]): 95%; growth at 10 µM (A204 [10]): 88% |
| Nc1ccccc1NC(=O)/C=C/c1ccc(C(NCCC2CCOCC2)C(=O)Nc2ccc(C(F)(F)F)cc2)cc1 (configuration not stated) | 53 | 55 | 1 | 64 | 58 | 1.1 | IC50 (Histone deacetylase 1): 200 nM; IC50 (Histone deacetylase 2): 800 nM; IC50 (Histone deacetylase 3): 1000 nM |
| Nc1ccccc1NC(=O)/C=C/c1ccc(C(C(=O)Nc2ccc(C(F)(F)F)cc2)N2CCCC2)cc1 (configuration not stated) | 85 | 62 | 1.4 | 89 | 69 | 1.3 |  |
| Nc1ccccc1NC(=O)/C=C/c1ccc(C(NCCN2CCCCC2)C(=O)Nc2ccc(-c3ccc(C(F)(F)F)c(F)c3)cc2)cc1 (configuration not stated) | 77 | 32 | 2.4 | 92 | 54 | 1.7 |  |

Source: ChEMBL document CHEMBL1641604, “Application of p21 and klf2 reporter gene assays to identify selective histone deacetylase inhibitors for cancer therapy” (Bioorg Med Chem Lett, 2011)
